Active and inactive are the calls of the source. No cut-off for these calls is given here.

Experiment [1] concerns the target Protein arginine N-methyltransferase 1 (Homo sapiens, UniProt Q99873). Briefly: Inhibition of PRMT1-mediated methylation of NPL3 after 90 mins by scintillation counting in presence of S-adenosyl-l-[methyl-3H]methionine.
Experiment [2] has as its target T1, Histone-arginine methyltransferase CARM1 (Homo sapiens, UniProt Q86X55).
T1 sequence (Q86X55 whole entry): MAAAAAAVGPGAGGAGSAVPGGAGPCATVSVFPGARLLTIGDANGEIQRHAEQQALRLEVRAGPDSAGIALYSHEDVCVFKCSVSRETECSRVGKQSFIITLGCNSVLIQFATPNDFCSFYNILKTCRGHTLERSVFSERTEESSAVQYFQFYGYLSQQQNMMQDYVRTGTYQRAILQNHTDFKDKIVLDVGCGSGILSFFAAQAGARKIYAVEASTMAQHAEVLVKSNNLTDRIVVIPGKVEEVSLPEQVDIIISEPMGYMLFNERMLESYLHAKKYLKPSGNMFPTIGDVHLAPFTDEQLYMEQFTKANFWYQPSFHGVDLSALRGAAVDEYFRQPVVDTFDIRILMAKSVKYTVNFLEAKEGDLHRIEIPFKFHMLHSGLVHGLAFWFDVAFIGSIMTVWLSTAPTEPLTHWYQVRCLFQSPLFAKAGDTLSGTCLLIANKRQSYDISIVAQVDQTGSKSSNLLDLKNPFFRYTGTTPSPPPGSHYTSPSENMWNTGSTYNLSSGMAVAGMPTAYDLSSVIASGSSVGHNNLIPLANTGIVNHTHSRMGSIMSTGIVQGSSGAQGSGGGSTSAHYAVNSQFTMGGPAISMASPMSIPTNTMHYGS
Briefly: Inhibition of CARM1-mediated methylation of PABP1 after 90 mins by scintillation counting in presence of S-adenosyl-l-[methyl-3H]methionine.

For experiment [3], the target named is Histone-lysine N-methyltransferase, H3 lysine-79 specific (Homo sapiens) (UniProt Q8TEK3). Briefly: Inhibition of DOTL1-mediated methylation of nucleosome at 100 uM after 90 mins by scintillation counting in presence of S-adenosyl-l-[methyl-3H]methionine. In outline:
(§1)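 Compound at 100 μM with 0.1–0.2 μM recombinant enzyme and 0.5–1.5 μM substrate in PBS pH 7.4 containing [³H]AdoMet. Incubated 30 °C for 90 min, then SDS-PAGE, PVDF transfer and overnight film fluorography. Ponceau-stained substrate bands cut out and dpm counted by liquid scintillation.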

Experiment [4] addresses T2, Histone-arginine methyltransferase CARM1 (Homo sapiens) (UniProt Q86X55).
T2 sequence (whole entry): T1 sequence (Q86X55 whole entry)
Description: Inhibition of CARM1-mediated methylation of CA150 at 100 uM after 90 mins by scintillation counting in presence of S-adenosyl-l-[methyl-3H]methionine. In outline:
as §1

The target in experiment [5] is T3, Histone-lysine N-methyltransferase EHMT2 (Homo sapiens) (UniProt Q96KQ7).
T3 sequence (whole entry): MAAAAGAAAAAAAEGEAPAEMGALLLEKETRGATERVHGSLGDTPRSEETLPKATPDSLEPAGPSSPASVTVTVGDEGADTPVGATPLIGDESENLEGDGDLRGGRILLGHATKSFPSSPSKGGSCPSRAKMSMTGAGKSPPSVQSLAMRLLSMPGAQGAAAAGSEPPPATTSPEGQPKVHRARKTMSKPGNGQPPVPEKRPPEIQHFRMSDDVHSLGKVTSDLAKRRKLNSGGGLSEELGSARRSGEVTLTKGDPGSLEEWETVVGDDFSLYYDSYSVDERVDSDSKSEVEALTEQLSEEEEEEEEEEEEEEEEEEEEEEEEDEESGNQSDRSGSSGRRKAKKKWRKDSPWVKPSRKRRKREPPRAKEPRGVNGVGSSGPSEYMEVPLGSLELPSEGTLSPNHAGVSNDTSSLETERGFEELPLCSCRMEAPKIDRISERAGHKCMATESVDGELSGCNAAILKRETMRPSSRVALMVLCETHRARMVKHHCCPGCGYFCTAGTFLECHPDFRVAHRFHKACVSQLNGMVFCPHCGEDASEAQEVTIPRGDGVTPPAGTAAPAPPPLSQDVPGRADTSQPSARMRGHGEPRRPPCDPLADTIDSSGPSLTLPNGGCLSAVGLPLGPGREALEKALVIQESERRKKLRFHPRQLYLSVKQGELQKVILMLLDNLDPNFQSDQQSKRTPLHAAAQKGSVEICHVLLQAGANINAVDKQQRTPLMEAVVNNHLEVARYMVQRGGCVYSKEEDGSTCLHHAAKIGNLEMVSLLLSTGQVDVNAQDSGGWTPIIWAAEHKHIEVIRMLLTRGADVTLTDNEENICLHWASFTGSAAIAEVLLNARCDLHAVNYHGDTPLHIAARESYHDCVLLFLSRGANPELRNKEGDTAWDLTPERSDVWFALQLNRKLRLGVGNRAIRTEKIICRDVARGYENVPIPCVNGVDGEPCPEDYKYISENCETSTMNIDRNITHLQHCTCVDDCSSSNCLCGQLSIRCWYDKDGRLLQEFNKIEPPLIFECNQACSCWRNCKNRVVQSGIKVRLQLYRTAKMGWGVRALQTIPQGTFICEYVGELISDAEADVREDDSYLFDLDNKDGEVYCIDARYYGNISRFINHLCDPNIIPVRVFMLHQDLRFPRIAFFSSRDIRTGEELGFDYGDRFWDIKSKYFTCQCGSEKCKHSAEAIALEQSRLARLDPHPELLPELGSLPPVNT
Description: Inhibition of G9a-mediated methylation of histone H3 at 100 uM after 90 mins by scintillation counting in presence of S-adenosyl-l-[methyl-3H]methionine. Put shortly:
as §1

Experiment [6] addresses T4, Histone-lysine N-methyltransferase SUV39H1 (Homo sapiens) (UniProt O43463).
T4 sequence (whole entry): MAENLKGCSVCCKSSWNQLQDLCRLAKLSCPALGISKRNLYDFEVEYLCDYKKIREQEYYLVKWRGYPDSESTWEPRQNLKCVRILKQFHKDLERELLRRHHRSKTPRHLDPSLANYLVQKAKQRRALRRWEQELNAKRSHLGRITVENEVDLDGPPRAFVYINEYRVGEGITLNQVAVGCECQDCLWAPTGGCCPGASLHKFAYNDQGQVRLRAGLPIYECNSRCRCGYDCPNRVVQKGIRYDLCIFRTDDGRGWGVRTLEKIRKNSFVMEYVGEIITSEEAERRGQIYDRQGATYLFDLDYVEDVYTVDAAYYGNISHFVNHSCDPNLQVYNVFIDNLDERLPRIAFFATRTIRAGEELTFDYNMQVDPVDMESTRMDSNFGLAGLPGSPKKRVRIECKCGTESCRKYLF
Description: Inhibition of Suv39H1-mediated methylation of histone H3 at 100 uM after 90 mins by scintillation counting in presence of S-adenosyl-l-[methyl-3H]methionine.

In experiment [7] the target is T2, Histone-arginine methyltransferase CARM1 (Homo sapiens). Description: Inhibition of CARM1-mediated methylation of histone H3 at 100 uM after 90 mins by scintillation counting in presence of S-adenosyl-l-[methyl-3H]methionine. In outline: as §1
The target is the same in experiment [8]. Description: Inhibition of CARM1-mediated methylation of SMB at 100 uM after 90 mins by scintillation counting in presence of S-adenosyl-l-[methyl-3H]methionine. Put shortly:
as §1

Histone-lysine N-methyltransferase, H3 lysine-79 specific (Homo sapiens), sequence (Q8TEK3 whole entry, looked up): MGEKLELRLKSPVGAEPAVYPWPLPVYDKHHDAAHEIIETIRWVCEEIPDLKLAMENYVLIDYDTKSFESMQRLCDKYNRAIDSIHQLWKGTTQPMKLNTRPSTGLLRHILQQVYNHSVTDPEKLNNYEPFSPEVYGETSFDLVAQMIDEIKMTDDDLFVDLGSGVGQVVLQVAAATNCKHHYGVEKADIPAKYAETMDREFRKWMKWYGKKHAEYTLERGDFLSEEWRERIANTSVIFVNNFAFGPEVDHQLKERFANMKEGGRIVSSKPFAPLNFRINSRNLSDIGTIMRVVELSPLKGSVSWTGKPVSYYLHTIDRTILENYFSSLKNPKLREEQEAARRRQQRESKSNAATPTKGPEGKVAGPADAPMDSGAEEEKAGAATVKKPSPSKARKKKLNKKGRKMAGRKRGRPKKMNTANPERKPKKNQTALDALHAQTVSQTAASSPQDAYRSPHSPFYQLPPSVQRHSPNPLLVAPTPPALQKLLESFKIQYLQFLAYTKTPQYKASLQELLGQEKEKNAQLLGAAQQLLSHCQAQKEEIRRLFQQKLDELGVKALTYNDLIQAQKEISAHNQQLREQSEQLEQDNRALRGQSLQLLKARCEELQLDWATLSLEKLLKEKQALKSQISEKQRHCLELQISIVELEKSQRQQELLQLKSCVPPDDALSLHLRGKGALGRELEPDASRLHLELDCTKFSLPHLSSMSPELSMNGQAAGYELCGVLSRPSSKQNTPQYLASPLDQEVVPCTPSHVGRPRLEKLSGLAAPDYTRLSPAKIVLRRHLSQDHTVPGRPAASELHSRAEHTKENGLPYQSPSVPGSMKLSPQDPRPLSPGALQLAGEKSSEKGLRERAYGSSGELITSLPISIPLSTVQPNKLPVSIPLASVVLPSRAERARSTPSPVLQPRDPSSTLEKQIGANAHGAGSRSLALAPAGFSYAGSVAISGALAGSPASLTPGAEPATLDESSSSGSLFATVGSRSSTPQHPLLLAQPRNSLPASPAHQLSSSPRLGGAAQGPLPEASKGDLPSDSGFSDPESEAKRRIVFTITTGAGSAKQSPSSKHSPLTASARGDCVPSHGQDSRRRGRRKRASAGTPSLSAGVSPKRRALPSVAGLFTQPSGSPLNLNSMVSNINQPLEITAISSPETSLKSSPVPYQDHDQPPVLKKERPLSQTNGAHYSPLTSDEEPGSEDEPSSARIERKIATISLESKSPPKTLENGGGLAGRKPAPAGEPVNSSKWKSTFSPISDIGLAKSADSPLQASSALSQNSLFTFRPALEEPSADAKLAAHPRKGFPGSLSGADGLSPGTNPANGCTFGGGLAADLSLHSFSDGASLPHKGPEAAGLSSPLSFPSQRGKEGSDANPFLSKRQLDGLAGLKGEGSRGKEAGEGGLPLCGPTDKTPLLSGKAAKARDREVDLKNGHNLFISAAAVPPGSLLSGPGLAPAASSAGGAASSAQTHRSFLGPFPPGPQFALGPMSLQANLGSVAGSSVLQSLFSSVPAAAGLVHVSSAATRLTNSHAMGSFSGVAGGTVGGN
Protein arginine N-methyltransferase 1, sequence (Q99873 whole entry): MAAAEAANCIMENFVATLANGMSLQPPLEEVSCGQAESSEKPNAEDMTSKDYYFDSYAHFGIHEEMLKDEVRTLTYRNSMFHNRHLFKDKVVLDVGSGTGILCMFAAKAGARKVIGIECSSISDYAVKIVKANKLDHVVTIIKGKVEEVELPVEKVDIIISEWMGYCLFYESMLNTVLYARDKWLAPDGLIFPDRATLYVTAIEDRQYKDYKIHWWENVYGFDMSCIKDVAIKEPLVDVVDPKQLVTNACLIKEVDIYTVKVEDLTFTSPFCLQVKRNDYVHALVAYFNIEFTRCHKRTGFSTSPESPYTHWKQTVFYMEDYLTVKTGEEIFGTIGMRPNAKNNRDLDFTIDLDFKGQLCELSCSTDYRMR

Broadly, the IC50 is the concentration that inhibits the measured activity by half. With `O=C1/C(=C/c2ccc(O)c(Br)c2)CN(CC(=O)c2ccccc2)C/C1=C\c1ccc(O)c(Br)c1`, the IC50 is greater than 667 µM in experiment [1] and 14.4 µM in experiment [2]. Moreover, the inhibition entry in experiment [3], in experiment [5] and in experiment [6] was “inactive” each time. Besides, the inhibition result in experiment [4], in experiment [7] and in experiment [8] was “Active” in each case.
As for `O=C1/C(=C/c2ccc(O)c(Br)c2)CN(Cc2ccccc2)C/C1=C\c1ccc(O)c(Br)c1`, the IC50 was greater than 667 µM in experiment [1] and 8.6 µM in experiment [2]. Also, the inhibition result in experiment [3], in experiment [5] and in experiment [6] was “inactive” each time. The inhibition result in experiment [4], in experiment [7] and in experiment [8] was “Active” each time.
In the case of `O=C1/C(=C/c2ccc(O)c(Br)c2)CN(Cc2cccc(Cl)c2)C/C1=C\c1ccc(O)c(Br)c1`, the IC50 in experiment [1] is greater than 667 µM; in experiment [2], 8.1 µM. The inhibition entry in experiment [3], in experiment [5] and in experiment [6] was “inactive” in each case. The inhibition result in experiment [4], in experiment [7] and in experiment [8] was “Active” in each case.

(Values after ChEMBL document CHEMBL1799916, “Novel 3,5-bis(bromohydroxybenzylidene)piperidin-4-ones as coactivator-associated arginine methyltransferase 1 inhibitors: enzyme selectivity and cellular activity” (J Med Chem, 2011).)
